Reference: ChEMBL document CHEMBL4265873, “Design and discovery of silybin analogues as antiproliferative compounds using a ring disjunctive - Based, natural product lead optimization approach” (Eur J Med Chem, 2017)
The source made the active and inactive calls. No cut-off for these calls is given here.

Columns and labels:
2008 [1] = assay: Reduction in mitochondrial potential in human OV2008 cells at 2 uM incubated for 12 hrs by Alexa Fluor 488 annexin V and mito-tracker red CMXRos dye staining based flow cytometry; type: functional, cell-based
Procedure, shortened: (§1)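 Cells in complete medium were treated with 0, 2 or 4 µM for 12 h, then trypsinised. They were stained with MitoTracker Red (4 µL of 10 µM working solution per 1 mL of cells) for 30 min at 37 °C under 5% CO2. Cells were then resuspended in annexin-binding buffer with Alexa Fluor 488 annexin V for 15 min. Flow cytometry emission read at 530 and 585 nm. Two independent experiments, each in triplicate.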

2008 [2] = assay: Induction of cell cycle arrest in human OV2008 cells assessed as cell accumulation at S phase at 2 uM incubated for 12 hrs by propidium iodide staining based flow cytometry (reference value: 5.2%); type: functional
Procedure, shortened: (§2)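 OV2008 cells were plated at 1x10^6 cells/well and incubated with 0, 2 or 4 µM for 12 h. Cells were trypsinised, washed and resuspended in ice-cold PBS, then stained with propidium iodide for at least 15 min. Phase distribution was measured by flow cytometry. Means ± SD of three independent experiments in triplicate.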

A2780 [3] = assay: Induction of morphological changes in human A2780 cells at 1 to 4 uM incubated for 68 hrs; type: functional, cell-based
Procedure, shortened: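 OV2008 and A2780 cells, with CHO alongside, were exposed to 0, 1, 2 or 4 µM for 68 h. Each triplicate treatment was photographed at 20X under an inverted microscope to assess morphology.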

2008 [4] = assay: Inhibition of cell proliferation of human OV2008 cells at 1 to 8 uM incubated for 10 to 50 hrs; type: functional, cell-based
Procedure, shortened: (§3)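 OV2008 or A2780 cells were seeded at low density (1x10^3 cells/well) and given 0, 2, 4 or 8 µM. Live-cell images were taken every 2 h for up to 48 h. Confluence at each time point was quantified with a confluence mask and plotted as timeline curves. Means ± SD of three independent experiments.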

MDA-MB-231 = assay: Cytotoxicity in human MDA-MB-231 cells assessed as reduction in cell viability incubated for 68 hrs by MTT assay; type: functional, cell-based; settings: MDA-MB-231, 68 h
Procedure, shortened: (§4)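 Cells were trypsinised and seeded at 5x10^3 cells/well. Compound was added at 0, 0.1, 0.3, 1, 3, 10, 30 and 100 µM for 68 h. MTT (4 mg/mL solution) was then added for 4 h, and the formazan was dissolved in DMSO. Absorbance read at 570 nm. IC50 was derived from % survival across the eight concentrations. Mean ± SD of three independent experiments, each in triplicate.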

2008 [5] = assay: Induction of apoptosis in human OV2008 cells assessed as apoptosis cells level at 4 uM incubated for 12 hrs by Alexa Fluor 488 annexin V and mito-tracker red CMXRos dye staining based flow cytometry (reference value: 19.6%); type: functional; procedure, shortened: as §1
[6] = Cytotoxicity in human CRL1459 cells assessed as reduction in cell viability incubated for 68 hrs by MTT assay; type: cell-based; procedure, shortened: as §4
2008 [7] = assay: Potency index, ratio of IC50 for silybin to IC50 for test compound for cytotoxicity in human OV2008 cells assessed as reduction in cell viability incubated for 68 hrs by MTT assay; type: functional
2008 [8] = assay: Induction of cell cycle arrest in human OV2008 cells assessed as increase in cell accumulation at subG1 phase at 2 to 4 uM incubated for 12 hrs by propidium iodide staining based flow cytometry; type: functional; procedure, shortened: as §2
[9] = Selectivity index, ratio of IC50 for cytotoxicity in HEK293 cells incubated for 68 hrs by MTT assay to IC50 for cytotoxicity in human OV2008 cells incubated for 68 hrs by MTT assay; type: toxicity, cell-based; settings: HEK293 cells versus OV2008 cells, read-out: Ratio IC50
2008 [10] = assay: Reduction in alpha-tubulin expression human OV2008 cells at 2 to 4 uM measured after overnight incubation by Western blot analysis; type: functional, cell-based
Homo sapiens [11] = species on record: Homo sapiens; assay: Inhibition of tubulin alpha in human OV2008 cells assessed as induction of disturbance in cellular microtubule shape and integrity at 2 to 4 uM after overnight incubation by immunofluorescence analysis; type: cell-based
2008 [12] = assay: Induction of cell cycle arrest in human OV2008 cells assessed as cell accumulation at subG1 phase at 2 uM incubated for 12 hrs by propidium iodide staining based flow cytometry (reference value: 11.3%); type: functional; procedure, shortened: as §2
ZR-75-1 = assay: Cytotoxicity in human ZR-75-1 cells assessed as reduction in cell viability incubated for 68 hrs by MTT assay; type: functional, cell-based; settings: ZR-75-1, 68 h; procedure, shortened: as §4
HEK293 = assay: Cytotoxicity in HEK293 cells assessed as reduction in cell viability incubated for 68 hrs by MTT assay; type: cell-based; settings: Homo sapiens, HEK293, 68 h; procedure, shortened: as §4
A2780 [13] = assay: Inhibition of cell proliferation of human A2780 cells at 1 to 8 uM incubated for 10 to 50 hrs; type: functional, cell-based; procedure, shortened: as §3
2008 [14] = assay: Induction of apoptosis in human OV2008 cells assessed as apoptosis cells level at 2 uM incubated for 12 hrs by Alexa Fluor 488 annexin V and mito-tracker red CMXRos dye staining based flow cytometry (reference value: 19.6%); type: functional; procedure, shortened: as §1
2008 [15] = assay: Cytotoxicity in human OV2008 cells assessed as reduction in cell viability incubated for 68 hrs by MTT assay; type: functional, cell-based; settings: Homo sapiens, 2008, 68 h; procedure, shortened: as §4
[16] = Selectivity index, ratio of IC50 for cytotoxicity in HEK293 cells incubated for 68 hrs by MTT assay to IC50 for cytotoxicity in human A2780 cells incubated for 68 hrs by MTT assay; type: toxicity, cell-based; settings: HEK293 cells versus A2780 cells, read-out: Ratio IC50
2008 [17] = assay: Induction of cell cycle arrest in human OV2008 cells assessed as cell accumulation at G1 phase at 4 uM incubated for 12 hrs by propidium iodide staining based flow cytometry (reference value: 79.1%); type: functional; procedure, shortened: as §2
A2780 [18] = assay: Reduction in mitochondrial potential in human A2780 cells at 2 uM incubated for 12 hrs by Alexa Fluor 488 annexin V and mito-tracker red CMXRos dye staining based flow cytometry; type: functional, cell-based; procedure, shortened: as §1
Homo sapiens [19] = species on record: Homo sapiens; assay: Inhibition of tubulin alpha in human OV2008 cells assessed as reduction in alpha-tubulin fluorescence at 2 to 4 uM after overnight incubation by immunofluorescence analysis; type: cell-based
CHO = assay: Cytotoxicity in CHO cells assessed as reduction in cell viability incubated for 68 hrs by MTT assay; type: cell-based; settings: Cricetulus griseus; procedure, shortened: as §4
[20] = Selectivity index, ratio of IC50 for cytotoxicity in human CRL1459 cells incubated for 68 hrs by MTT assay to IC50 for cytotoxicity in human A2780 cells incubated for 68 hrs by MTT assay; type: toxicity, cell-based; settings: CRL1459 cells versus A2780 cells, read-out: Ratio IC50
DU-145 = assay: Cytotoxicity in human DU145 cells assessed as reduction in cell viability incubated for 68 hrs by MTT assay; type: functional, cell-based; settings: DU-145, 68 h; procedure, shortened: as §4
MCF7 = assay: Cytotoxicity in human MCF7 cells assessed as reduction in cell viability incubated for 68 hrs by MTT assay; type: functional, cell-based; settings: MCF7, 68 h; procedure, shortened: as §4
A2780 [21] = assay: Cytotoxicity in human A2780 cells assessed as reduction in cell viability incubated for 68 hrs by MTT assay; type: functional, cell-based; settings: A2780, 68 h; procedure, shortened: as §4
[22] = Selectivity index, ratio of IC50 for cytotoxicity in CHO cells incubated for 68 hrs by MTT assay to IC50 for cytotoxicity in human OV2008 cells incubated for 68 hrs by MTT assay; type: toxicity, cell-based; settings: Chinese hamster (CHO cells), CHO cells versus OV2008 cells, read-out: Ratio IC50

## O=C(/C=C/c1cccc(OCc2ccccc2)c1)c1ccc(O)cc1
2008 [1]
  Activity: Active
2008 [2]
  Activity: 4.4%
A2780 [3]
  Activity: Active
2008 [4]
  inhibition: Active
MDA-MB-231
  IC50: 2.9 µM
2008 [5]
  Activity: 42.5%
[6]
  IC50: 8.5 µM
2008 [7]
  Ratio IC50: 30 - 200
2008 [8]
  Activity: Dose-dependent effect
[9]
  selectivity ratio at 68 h: 6 to 30
2008 [10]
  Activity: Active
Homo sapiens [11]
  inhibition: Active
2008 [12]
  Activity: 25.5%
ZR-75-1
  IC50: 4.9 µM
HEK293
  IC50: 5.4 µM
A2780 [13]
  inhibition: Active
2008 [14]
  Activity: 38.1%
2008 [15]
  IC50: 0.8 µM
[16]
  selectivity ratio at 68 h: 6 to 30
2008 [17]
  Activity: 45.3%
A2780 [18]
  Activity: Active
Homo sapiens [19]
  inhibition: Active
CHO
  IC50: 8.1 µM
[20]
  selectivity ratio at 68 h: 6 to 30
DU-145
  IC50: 6.3 µM
MCF7
  IC50: 2.8 µM
A2780 [21]
  IC50: 1 µM
[22]
  selectivity ratio at 68 h: 6 to 30
